Results on five compounds are retold here after ChEMBL document CHEMBL2086376, “Total synthesis of 2''',5'''-diepisilvestrol and its C1''' epimer: key structure activity relationships at C1''' and C2'''” (J Nat Prod, 2012).

Assay [1] in a line: Cytotoxicity against human breast cancer cells. The assay is classed as functional. The conditions noted are these: Cancer cell lines, read-out: ED50 (the source's name).
Assay [2] is filed under the species Oryctolagus cuniculus. The experiment in a line: Inhibition of translation in rabbit reticulocyte lysate by luciferase assay. The assay is classed as functional. A digest of the protocol: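 Cell-free translation in rabbit reticulocyte lysate, final KCl 135 mM, programmed with 8 μg/mL capped FF/HCV/Ren bicistronic mRNA. Firefly and Renilla luciferase activities were the read-out.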

A short description of assay [3]: Cytotoxicity against human lung cancer cells. As to conditions: Cancer cell lines, read-out: ED50 (the source's name). The assay is classed as functional.
Assay [4] concerns Leukemia cell. Nature of the assay: Anticancer activity in patient with chronic lymphocytic leukemia. The assay is classed as functional. As to conditions: Homo sapiens, read-out: LC50 (the source's name).
A short description of assay [5]: Cytotoxicity against human colon cancer cells. The assay is classed as functional, cell-based. The conditions noted are these: Cancer cell lines.
The subject of assay [6] is A549. Nature of the assay: Cytotoxicity against human A549 cells. The assay is classed as functional, cell-based.

By IC50 is commonly meant the midpoint of a concentration-inhibition curve. A higher IC50 goes with weaker potency.

Activity calls are given as the source filed them. The calls are words filed in the database; no cut-off is given here.

In the case of `COC(=O)[C@H]1[C@@H](O)[C@@]2(O)c3c(OC)cc(O[C@@H]4O[C@@H]([C@H](O)CO)CO[C@@H]4OC)cc3O[C@@]2(c2ccc(OC)cc2)[C@@H]1c1ccccc1`, the EC50 in assay [1] worked out at 1.5 nM; in assay [3], 1.2 nM. The inhibition result in assay [2] is “Active”.

With `COC(=O)[C@H]1[C@@H](O)[C@@]2(O)c3c(OC)cc(O[C@@H]4O[C@@H]([C@@H](O)CO)CO[C@@H]4OC)cc3O[C@@]2(c2ccc(OC)cc2)[C@@H]1c1ccccc1`, in assay [2], the inhibition result was “Active”.

As for `COC(=O)[C@H]1[C@@H](O)[C@@]2(O)c3c(OC)cc(O[C@@H]4O[C@@H]([C@H](O)CO)CO[C@H]4OC)cc3O[C@@]2(c2ccc(OC)cc2)[C@@H]1c1ccccc1` [SILVESTROL], the EC50 in assay [1] was found to be 1.5 nM; in assay [3], 1.2 nM. In assay [4], the CC50 is 6.9 nM.

Take `COC(=O)[C@H]1[C@@H](O)[C@@]2(O)c3c(OC)cc(O[C@@H]4O[C@@H]([C@@H](O)CO)CO[C@H]4OC)cc3O[C@@]2(c2ccccc2)[C@@H]1c1ccccc1`: the IC50 stood at 10 nM in assay [5] and 130 nM in assay [6].

In the case of `COC(=O)[C@H]1[C@@H](O)[C@@]2(O)c3c(OC)cc(O[C@H]4O[C@@H]([C@@H](O)CO)CO[C@@H]4OC)cc3O[C@@]2(c2ccc(OC)cc2)[C@@H]1c1ccccc1`, the inhibition result in assay [2] is “inactive”.
